Measured values published in ChEMBL document CHEMBL1152488, “Synthesis and evaluation of pyrido[1,2-a]pyrimidines as inhibitors of nitric oxide synthases” (Eur J Med Chem, 2009).
Calls of active or inactive are those of the source. No cut-off for these calls is given here.

What was measured:
[1] = molecular target: T1, Nitric oxide synthase, inducible (Mus musculus, UniProt P29477); assay: Inhibition of mouse iNOS expressed in insect Sf9 cells by competitive binding assay
T1 sequence (P29477 whole entry): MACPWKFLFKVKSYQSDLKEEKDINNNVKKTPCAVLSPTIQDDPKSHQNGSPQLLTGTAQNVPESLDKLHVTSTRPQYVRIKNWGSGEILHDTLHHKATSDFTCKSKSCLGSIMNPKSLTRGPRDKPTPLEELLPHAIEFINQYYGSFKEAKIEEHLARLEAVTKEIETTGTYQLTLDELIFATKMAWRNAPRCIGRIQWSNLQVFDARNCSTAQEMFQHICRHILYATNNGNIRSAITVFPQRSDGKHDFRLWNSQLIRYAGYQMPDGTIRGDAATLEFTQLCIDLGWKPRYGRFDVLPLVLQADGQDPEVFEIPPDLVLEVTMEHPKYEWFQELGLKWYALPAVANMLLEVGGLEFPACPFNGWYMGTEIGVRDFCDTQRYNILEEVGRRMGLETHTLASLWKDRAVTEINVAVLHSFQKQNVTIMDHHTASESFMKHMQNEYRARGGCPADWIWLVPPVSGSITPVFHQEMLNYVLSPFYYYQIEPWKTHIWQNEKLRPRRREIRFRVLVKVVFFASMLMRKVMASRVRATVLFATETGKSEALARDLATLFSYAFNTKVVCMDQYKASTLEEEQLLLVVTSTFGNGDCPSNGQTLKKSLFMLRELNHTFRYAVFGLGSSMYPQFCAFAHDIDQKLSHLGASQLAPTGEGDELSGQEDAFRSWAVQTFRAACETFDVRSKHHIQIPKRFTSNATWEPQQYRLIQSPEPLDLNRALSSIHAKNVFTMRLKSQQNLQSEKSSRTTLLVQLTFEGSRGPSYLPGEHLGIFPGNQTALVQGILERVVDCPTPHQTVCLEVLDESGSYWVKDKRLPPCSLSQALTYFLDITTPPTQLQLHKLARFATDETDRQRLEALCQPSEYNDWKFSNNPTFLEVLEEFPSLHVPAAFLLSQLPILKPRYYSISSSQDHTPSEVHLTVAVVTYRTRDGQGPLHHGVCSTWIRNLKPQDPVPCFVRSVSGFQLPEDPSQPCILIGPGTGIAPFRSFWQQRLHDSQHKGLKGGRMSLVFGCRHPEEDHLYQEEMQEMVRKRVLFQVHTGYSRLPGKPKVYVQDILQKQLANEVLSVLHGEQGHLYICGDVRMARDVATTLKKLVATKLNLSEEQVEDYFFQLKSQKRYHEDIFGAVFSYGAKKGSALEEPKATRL

Nitric oxide synthase 3 = molecular target: T2, Nitric oxide synthase 3 (Bos taurus, UniProt P29473); assay: Inhibition of bovine recombinant eNOS expressed in Escherichia coli assessed as conversion of [gamma-14C]L-arginine to [14C]L-citrulline by radioactive assay
T2 sequence (P29473 whole entry): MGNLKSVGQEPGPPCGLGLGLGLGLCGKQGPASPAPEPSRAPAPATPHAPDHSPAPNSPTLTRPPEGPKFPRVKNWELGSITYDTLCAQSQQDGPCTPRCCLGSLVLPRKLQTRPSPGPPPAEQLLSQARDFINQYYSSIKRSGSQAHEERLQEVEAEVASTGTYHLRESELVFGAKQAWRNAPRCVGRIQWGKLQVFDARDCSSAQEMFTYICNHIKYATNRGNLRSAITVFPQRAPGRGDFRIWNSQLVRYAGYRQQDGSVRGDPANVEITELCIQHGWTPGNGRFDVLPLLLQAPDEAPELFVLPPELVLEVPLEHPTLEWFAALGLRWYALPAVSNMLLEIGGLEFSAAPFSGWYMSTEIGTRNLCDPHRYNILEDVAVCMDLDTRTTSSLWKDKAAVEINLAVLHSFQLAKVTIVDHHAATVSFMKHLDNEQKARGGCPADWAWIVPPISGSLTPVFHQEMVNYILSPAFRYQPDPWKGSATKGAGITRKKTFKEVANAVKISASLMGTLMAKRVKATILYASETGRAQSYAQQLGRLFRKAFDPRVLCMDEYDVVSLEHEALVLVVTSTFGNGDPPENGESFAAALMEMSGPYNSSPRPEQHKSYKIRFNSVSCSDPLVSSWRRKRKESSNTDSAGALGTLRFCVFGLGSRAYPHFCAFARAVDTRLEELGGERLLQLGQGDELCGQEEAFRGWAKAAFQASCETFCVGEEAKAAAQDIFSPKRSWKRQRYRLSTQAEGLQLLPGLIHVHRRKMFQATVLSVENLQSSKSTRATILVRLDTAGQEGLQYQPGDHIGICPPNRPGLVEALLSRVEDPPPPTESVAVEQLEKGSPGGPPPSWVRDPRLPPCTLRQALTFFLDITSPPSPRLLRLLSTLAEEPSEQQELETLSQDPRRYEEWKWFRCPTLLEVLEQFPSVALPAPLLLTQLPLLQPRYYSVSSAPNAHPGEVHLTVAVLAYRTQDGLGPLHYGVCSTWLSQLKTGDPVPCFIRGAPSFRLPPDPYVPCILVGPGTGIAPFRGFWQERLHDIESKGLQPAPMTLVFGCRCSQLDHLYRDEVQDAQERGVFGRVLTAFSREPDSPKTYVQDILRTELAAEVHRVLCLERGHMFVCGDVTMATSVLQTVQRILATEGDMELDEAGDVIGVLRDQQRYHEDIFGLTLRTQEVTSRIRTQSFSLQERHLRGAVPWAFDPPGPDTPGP
Summary of the method: (§1)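 CaCl2/CaM present for nNOS (S. cerevisiae) and eNOS (E. coli) but omitted for iNOS (E. coli). Citrulline separated by Dowex cation exchange, then scintillation counting.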

Nitric oxide synthase 1 = Nitric oxide synthase 1 (Rattus norvegicus, UniProt P29476); assay: Inhibition of rat recombinant nNOS expressed in Saccharomyces cerevisiae assessed as conversion of [gamma-14C]L-arginine to [14C]L-citrulline by radioactive assay; summary of the method: as §1
[2] = molecular target: T1, Nitric oxide synthase, inducible; assay: Inhibition of mouse recombinant iNOS expressed in Escherichia coli assessed as conversion of [14C]L-arginine to [14C]L-citrulline by radioactive assay
[3] = molecular target: T3, Nitric oxide synthase, inducible (Mus musculus) (UniProt P29477); assay: Inhibition of mouse iNOS expressed in insect Sf9 cells at 1 mM preincubated for 15 mins followed by compound dilution
T3 sequence (whole entry): T1 sequence (P29477 whole entry)

[4] = molecular target: T1, Nitric oxide synthase, inducible; assay: Inhibition of mouse recombinant iNOS expressed in Escherichia coli assessed as NADPH consumption after 2 mins by spectrophotometry
Summary of the method: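 Murine iNOS from E. coli (15–50 nM final) in 50 mM Hepes pH 7.4 with 5 mM DTT, 100 µM CaCl2, 200 µM NADPH, 10 µM H4B, 100 µM L-arginine and 100 µM compound. Cofactors and compound preincubated 2 min at 37 °C, enzyme added, and A340 followed for 3 min (ε 6.2 mM-1 cm-1). Given as % of 1% DMSO control NADPH oxidase rate.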

[5] = Dissociation constant, pKa of the compound; type: physicochemical
Summary of the method: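 UV spectrophotometric titration. Compound dissolved in 10% aqueous methanol, then mixed 1:1 with NaOH (0.002–6 M) and 1 M HCl to a final 150 µM. Absorbance read at 312 nm across the pH series.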

Sequence of Nitric oxide synthase 1 (P29476 whole entry): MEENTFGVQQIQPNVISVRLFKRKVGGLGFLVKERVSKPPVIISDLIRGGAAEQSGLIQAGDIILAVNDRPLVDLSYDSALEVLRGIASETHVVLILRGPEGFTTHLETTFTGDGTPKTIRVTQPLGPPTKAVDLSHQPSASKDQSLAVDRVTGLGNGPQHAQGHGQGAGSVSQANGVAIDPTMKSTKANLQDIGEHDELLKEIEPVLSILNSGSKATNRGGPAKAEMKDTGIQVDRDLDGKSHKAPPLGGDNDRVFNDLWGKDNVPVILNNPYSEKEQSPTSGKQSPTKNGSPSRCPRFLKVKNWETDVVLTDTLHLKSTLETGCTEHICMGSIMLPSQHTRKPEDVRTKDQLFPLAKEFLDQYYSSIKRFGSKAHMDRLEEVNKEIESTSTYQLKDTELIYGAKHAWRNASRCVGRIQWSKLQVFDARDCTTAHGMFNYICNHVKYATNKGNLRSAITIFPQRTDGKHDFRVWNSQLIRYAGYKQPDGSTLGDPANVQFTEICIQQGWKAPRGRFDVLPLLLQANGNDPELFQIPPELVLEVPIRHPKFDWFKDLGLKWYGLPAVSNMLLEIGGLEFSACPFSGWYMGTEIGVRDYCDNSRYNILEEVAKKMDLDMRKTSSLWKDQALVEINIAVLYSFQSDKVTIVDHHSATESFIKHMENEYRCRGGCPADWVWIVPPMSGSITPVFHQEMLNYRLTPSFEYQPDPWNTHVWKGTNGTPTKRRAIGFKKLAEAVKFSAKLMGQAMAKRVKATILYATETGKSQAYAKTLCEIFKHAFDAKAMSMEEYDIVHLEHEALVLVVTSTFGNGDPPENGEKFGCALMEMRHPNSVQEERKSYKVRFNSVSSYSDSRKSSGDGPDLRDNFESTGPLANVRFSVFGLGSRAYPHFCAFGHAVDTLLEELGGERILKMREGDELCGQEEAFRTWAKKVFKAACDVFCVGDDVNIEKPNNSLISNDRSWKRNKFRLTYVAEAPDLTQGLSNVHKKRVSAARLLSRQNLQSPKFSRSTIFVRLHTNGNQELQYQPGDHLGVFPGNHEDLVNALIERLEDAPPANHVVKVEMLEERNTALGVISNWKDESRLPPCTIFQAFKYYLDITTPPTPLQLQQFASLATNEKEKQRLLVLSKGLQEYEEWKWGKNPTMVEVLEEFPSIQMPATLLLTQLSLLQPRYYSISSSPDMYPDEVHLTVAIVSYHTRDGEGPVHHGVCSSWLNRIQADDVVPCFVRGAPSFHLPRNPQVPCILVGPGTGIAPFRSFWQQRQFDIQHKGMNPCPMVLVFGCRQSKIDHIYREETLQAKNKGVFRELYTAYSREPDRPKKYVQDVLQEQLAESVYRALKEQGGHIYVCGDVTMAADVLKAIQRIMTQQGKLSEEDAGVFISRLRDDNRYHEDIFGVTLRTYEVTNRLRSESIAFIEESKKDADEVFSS

| Ki [1] | IC50 (Nitric oxide synthase 3) | IC50 (Nitric oxide synthase 1) | Structure (SMILES) | other results |
| --- | --- | --- | --- | --- |
| 23 µM |  |  | CC1=CC2=NCC(C(=O)c3ccc4cc(C)ccc4c3)CN2C=C1.[O-][Cl+3]([O-])([O-])O (stereo not given) |  |
| 15 µM | 60 µM | 87 µM | COc1ccc(-c2ccc(C(=O)C3CN=C4C=C(C)C=CN4C3)cc2)cc1.Cl (stereo not given) |  |
| 14 µM |  |  | CC1=CC2=NCC(C(=O)c3ccc(-c4ccc(Br)cc4)cc3)CN2C=C1.[O-][Cl+3]([O-])([O-])O (stereo not given) | IC50 [2]: 28 µM; Activity [3]: inactive |
|  | 12 µM |  | CC1=CC2=NCC(C(=O)c3ccc(OCc4ccc(Cl)cc4)cc3)CN2C=C1.[O-][Cl+3]([O-])([O-])O (stereo not given) |  |

More lines, now with the values behind:

| Structure (SMILES) | Ki [1] | IC50 (Nitric oxide synthase 3) | IC50 (Nitric oxide synthase 1) | other results |
| --- | --- | --- | --- | --- |
| CC1=CC2=NCC(C(=O)c3ccc4cc(C)ccc4c3)CN2C(C)=C1.[O-][Cl+3]([O-])([O-])O (stereo not given) |  | 53 µM | 60 µM |  |
| CC1=CC2=NCC(C(=O)c3ccc(-c4ccc(C#N)cc4)cc3)CN2C=C1.Cl (stereo not given) |  | 12 µM | 128 µM | IC50 [4]: 11 µM |
| O=C(c1ccc(Br)cc1)C1CN=C2C=CC=CN2C1 (stereo not given) |  |  |  | pKa [5]: 12.4 |
| CC1=CC2=NCC(C(=O)c3ccc(-c4ccc(Br)cc4)cc3)CN2C(C)=C1 (stereo not given) |  | 188 µM |  |  |
